Test results published in ChEMBL document CHEMBL4393708, “Pyridinylimidazoles as dual glycogen synthase kinase 3β/p38α mitogen-activated protein kinase inhibitors” (Eur J Med Chem, 2019).
In brackets after ≈: the same amount, converted by molar mass.

Columns and labels:
[1] = Ratio of drug concentration in RjOrl:Swiss CD-1 mouse brain at 10 mg/kg, iv to IC50 for human recombinant full length GSK3beta; assay type: ADME, organism-based; conditions: in vivo
In short: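 Adult male mice received a single 10 mg/kg intravenous dose. After the final plasma sample at 2 h, the mice were sacrificed and brains dissected. Brain concentration was measured by LC-MS and related to the in vitro IC50 values for GSK3β and p38α.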

[2] = target: T1, Glycogen synthase kinase-3 beta (Homo sapiens, UniProt P49841); experiment: Inhibition of human recombinant GSK3beta at 1 uM using Ulight-CFFKNIVTPRTPPPSQGK-amide as substrate measured after 90 mins in presence of ATP by LANCE assay relative to control
In short: (§1)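 Kinase panel run by an outside provider (Eurofins Cerep) in a LANCE assay, single test concentration of 1 µM, results as percent inhibition.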
Target sequence in this assay (P49841 whole entry, looked up): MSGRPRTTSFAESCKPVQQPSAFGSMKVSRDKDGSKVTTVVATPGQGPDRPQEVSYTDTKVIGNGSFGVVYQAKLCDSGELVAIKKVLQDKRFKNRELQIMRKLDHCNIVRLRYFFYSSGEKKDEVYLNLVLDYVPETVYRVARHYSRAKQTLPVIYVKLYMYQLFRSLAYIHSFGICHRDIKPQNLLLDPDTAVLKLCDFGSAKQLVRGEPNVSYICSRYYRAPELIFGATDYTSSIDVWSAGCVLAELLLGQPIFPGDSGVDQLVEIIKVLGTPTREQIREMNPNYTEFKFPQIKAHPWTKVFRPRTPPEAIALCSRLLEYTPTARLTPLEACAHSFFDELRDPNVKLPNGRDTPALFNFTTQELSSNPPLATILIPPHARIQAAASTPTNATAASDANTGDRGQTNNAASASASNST

[3] = Solubility of the compound in PBS buffer at pH 7.8 after 1 hr by HPLC analysis; assay type: physicochemical
[4] = target: Mitogen-activated protein kinase 14 (Homo sapiens, UniProt Q16539); experiment: Inhibition of p38alpha MAPK (unknown origin) using ATF-2 as substrate after 1 hr by ELISA
Chain of Mitogen-activated protein kinase 14 (Q16539 whole entry): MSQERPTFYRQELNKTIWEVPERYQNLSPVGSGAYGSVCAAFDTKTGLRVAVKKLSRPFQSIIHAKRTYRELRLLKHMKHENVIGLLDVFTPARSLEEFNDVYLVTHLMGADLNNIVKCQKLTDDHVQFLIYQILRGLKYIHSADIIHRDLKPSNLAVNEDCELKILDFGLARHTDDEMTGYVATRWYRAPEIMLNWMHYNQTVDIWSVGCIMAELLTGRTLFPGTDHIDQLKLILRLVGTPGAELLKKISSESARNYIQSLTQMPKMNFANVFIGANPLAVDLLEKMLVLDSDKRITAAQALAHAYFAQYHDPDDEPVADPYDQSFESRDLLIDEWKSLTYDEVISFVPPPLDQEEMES

[5] = target: Tyrosine-protein kinase JAK3 (Homo sapiens) (UniProt P52333); experiment: Inhibition of human recombinant JAK3 at 1 uM using Ulight-CAGAGAIETDKEYYTVKD as substrate measured after 60 mins in presence of ATP by LANCE assay relative to control; in short: as §1
Cytochrome P450 2C19 = Cytochrome P450 2C19 (Homo sapiens, UniProt P33261); experiment: Inhibition of human recombinant CYP2C19 expressed in baculovirus infected insect cells using EOMCC as substrate in presence of NADPH by fluorimetric analysis relative to control; assay type: ADME; conditions: recombinant enzyme
[6] = target: Tyrosine-protein kinase ABL1 (Homo sapiens) (UniProt P00519); experiment: Inhibition of recombinant human ABL1 at 1 uM using Ulight-TK peptide as substrate measured after 30 mins in presence of ATP by LANCE assay relative to control
Chain of Tyrosine-protein kinase ABL1 (Homo sapiens) (P00519 whole entry): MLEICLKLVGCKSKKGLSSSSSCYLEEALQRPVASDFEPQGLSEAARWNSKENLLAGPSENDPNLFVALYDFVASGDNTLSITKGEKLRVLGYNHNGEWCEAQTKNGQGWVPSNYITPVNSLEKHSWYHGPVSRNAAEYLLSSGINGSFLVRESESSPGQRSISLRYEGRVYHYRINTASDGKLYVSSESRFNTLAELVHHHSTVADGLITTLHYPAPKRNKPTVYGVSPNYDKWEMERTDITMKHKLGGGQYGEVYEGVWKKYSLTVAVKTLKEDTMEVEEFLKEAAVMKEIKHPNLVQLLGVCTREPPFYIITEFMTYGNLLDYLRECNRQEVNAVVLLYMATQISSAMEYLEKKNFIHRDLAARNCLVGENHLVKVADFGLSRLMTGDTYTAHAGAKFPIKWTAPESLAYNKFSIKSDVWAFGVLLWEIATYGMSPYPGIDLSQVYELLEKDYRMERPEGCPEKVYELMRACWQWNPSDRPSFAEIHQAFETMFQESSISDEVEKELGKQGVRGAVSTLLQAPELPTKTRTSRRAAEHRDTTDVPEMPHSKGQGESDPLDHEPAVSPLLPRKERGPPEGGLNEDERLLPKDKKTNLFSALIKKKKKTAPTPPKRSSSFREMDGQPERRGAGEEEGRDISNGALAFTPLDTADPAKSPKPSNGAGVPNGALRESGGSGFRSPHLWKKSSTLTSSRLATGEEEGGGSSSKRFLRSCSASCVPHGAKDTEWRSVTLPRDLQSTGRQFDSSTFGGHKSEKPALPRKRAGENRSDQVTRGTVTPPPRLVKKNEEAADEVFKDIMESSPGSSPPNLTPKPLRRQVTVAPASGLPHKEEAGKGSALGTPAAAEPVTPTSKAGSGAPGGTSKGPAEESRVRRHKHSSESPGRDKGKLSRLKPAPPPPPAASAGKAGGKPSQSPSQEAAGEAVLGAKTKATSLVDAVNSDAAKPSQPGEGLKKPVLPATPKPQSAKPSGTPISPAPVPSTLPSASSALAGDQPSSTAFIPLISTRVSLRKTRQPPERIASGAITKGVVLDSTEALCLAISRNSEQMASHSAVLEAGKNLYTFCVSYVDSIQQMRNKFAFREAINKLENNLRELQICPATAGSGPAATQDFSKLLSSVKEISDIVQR

[7] = Metabolic stability in human liver microsomes assessed as parent compound remaining after 20 mins by LC-MS analysis relative to control; assay type: ADME, Microsome; conditions: read-out: Stability
[8] = target: Insulin receptor (Homo sapiens) (UniProt P06213); experiment: Inhibition of human recombinant IR at 1 uM using Ulight-Poly GAT[EAY(1:1:1)]n as substrate measured after 10 mins in presence of ATP by LANCE assay relative to control; in short: as §1
[9] = target: High affinity nerve growth factor receptor (Homo sapiens) (UniProt P04629); experiment: Inhibition of human recombinant TRKA at 1 uM using Ulight-Poly GAT[EAY(1:1:1)]n as substrate measured after 10 mins in presence of ATP by LANCE assay relative to control; in short: as §1
[10] = target: T1, Glycogen synthase kinase-3 beta; experiment: Competitive inhibition of human recombinant full length GSK3beta using YRRAAVPPSPSLSRHSSPHQ(pS)EDEEE as substrate preincubated with enzyme for 10 mins followed by substrate and 500 uM ATP addition measured after 60 mins by ADP-Glo luminescence assay
In short: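 Recombinant human GSK3β at 0.58 ng/µL with 0.2 µg/µL substrate G50-58; ATP at 25 µM, 100 µM or 500 µM, each as its line states. Compounds in serial dilutions were preincubated with kinase for 10 min at rt. Substrate/ATP was then added and the reaction ran 60 min at rt. ADP-Glo reagent 60 min, detection reagent 30 min, then luminescence read (500 ms integration).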
Target sequence in this assay (P49841 whole entry): as the sequence (P49841 whole entry, looked up) above

[11] = target: Aurora kinase A (Homo sapiens) (UniProt O14965); experiment: Inhibition of recombinant human Aurora A at 1 uM using Ulight-RRRSLLE substrate incubated for 15 mins in presence of ATP by LANCE assay relative to control
[12] = target: Ephrin type-A receptor 3 (Homo sapiens) (UniProt P29320); experiment: Inhibition of human recombinant EPHA3 at 1 uM using Ulight-TK peptide as substrate measured after 60 mins in presence of ATP by LANCE assay relative to control; in short: as §1
[13] = target: Calcium/calmodulin-dependent protein kinase type II subunit alpha (Homo sapiens) (UniProt Q9UQM7); experiment: Inhibition of human recombinant CAMKA2A at 1 uM using Ulight-CGSGSGRPRTSSFAEG as substrate measured after 30 mins by LANCE assay relative to control; in short: as §1
[14] = target: Glycogen synthase kinase-3 alpha (Homo sapiens, UniProt P49840); experiment: Inhibition of human recombinant full length GSK3alpha using YRRAAVPPSPSLSRHSSPHQ(pS)EDEEE as substrate preincubated with enzyme for 10 mins followed by substrate and 25 uM ATP addition measured after 60 mins by ADP-Glo luminescence assay
Chain of Glycogen synthase kinase-3 alpha (P49840 whole entry): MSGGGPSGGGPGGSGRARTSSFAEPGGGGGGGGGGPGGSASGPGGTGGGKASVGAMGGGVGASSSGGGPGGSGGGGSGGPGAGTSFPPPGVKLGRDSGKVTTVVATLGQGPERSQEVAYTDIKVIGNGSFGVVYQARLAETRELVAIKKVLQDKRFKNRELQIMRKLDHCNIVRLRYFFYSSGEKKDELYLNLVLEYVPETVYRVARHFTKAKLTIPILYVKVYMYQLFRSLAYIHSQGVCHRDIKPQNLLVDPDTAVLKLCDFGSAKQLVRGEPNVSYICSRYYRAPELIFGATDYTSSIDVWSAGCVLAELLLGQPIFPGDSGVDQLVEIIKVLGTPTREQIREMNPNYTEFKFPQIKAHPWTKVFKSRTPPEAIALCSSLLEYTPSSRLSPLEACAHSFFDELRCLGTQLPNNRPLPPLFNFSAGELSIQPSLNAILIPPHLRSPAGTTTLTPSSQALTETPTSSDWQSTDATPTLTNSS
In short: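 Recombinant human GSK3α at 0.50 ng/µL, 25 µM ATP, 0.2 µg/µL substrate G50-58, serial compound dilutions. Kinase was preincubated with compound 10 min at rt, then run 60 min at rt after substrate/ATP addition. ADP-Glo reagent 60 min, detection reagent 30 min, luminescence read. Uninhibited-kinase and ATP/substrate-only controls were included.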

[15] = target: Serine/threonine-protein kinase Nek2 (Homo sapiens) (UniProt P51955); experiment: Inhibition of human recombinant NEK2 at 1 uM using Ulight-FLGFTYVAP as substrate measured after 60 mins in presence of ATP by LANCE assay relative to control; in short: as §1
Chain of Serine/threonine-protein kinase Nek2 (Homo sapiens) (P51955 whole entry): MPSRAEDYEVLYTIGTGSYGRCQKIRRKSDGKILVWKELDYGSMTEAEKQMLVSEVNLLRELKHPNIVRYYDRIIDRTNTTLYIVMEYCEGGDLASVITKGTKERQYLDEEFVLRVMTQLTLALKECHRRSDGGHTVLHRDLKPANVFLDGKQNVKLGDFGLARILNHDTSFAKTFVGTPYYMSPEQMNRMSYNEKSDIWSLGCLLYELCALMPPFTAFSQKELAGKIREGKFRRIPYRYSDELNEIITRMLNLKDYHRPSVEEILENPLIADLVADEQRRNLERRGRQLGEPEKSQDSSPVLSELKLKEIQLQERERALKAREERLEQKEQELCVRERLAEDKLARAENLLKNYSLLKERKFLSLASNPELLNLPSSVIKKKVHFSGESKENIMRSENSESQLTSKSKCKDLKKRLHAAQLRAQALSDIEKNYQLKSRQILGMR

[16] = target: T1, Glycogen synthase kinase-3 beta; experiment: Competitive inhibition of human recombinant full length GSK3beta using YRRAAVPPSPSLSRHSSPHQ(pS)EDEEE as substrate preincubated with enzyme for 10 mins followed by substrate and 25 uM ATP addition measured after 60 mins by ADP-Glo luminescence assay
In short: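 Compounds in serial dilutions were preincubated with kinase for 10 min at rt. Substrate/ATP was then added and the reaction ran 60 min at rt. ADP-Glo reagent 60 min, detection reagent 30 min, then luminescence read (500 ms integration).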
Target sequence in this assay (P49841 whole entry): as the sequence (P49841 whole entry, looked up) above

[17] = target: Rho-associated protein kinase 1 (Homo sapiens) (UniProt Q13464); experiment: Inhibition of human recombinant ROCK1 at 1 uM using Ulight-RRRSLLE as substrate measured after 20 mins in presence of ATP by LANCE assay relative to control; in short: as §1
[18] = target: Mitogen-activated protein kinase 1 (Homo sapiens) (UniProt P28482); experiment: Inhibition of human recombinant ERK2 at 1 uM using Ulight-CFFKNIVTPRTPPPSQGK-amide as substrate measured after 15 mins in presence of ATP by LANCE assay relative to control; in short: as §1
Chain of Mitogen-activated protein kinase 1 (Homo sapiens) (P28482 whole entry): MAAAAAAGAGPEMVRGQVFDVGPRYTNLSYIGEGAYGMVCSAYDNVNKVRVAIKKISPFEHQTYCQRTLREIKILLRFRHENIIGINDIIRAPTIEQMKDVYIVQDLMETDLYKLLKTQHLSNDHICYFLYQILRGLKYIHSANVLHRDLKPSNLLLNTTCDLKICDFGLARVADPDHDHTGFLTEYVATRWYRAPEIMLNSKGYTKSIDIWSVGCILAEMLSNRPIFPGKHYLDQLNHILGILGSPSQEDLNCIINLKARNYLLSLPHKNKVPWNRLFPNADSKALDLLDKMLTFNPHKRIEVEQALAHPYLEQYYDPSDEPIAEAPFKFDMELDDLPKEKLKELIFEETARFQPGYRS

[19] = target: Proto-oncogene tyrosine-protein kinase Src (Homo sapiens) (UniProt P12931); experiment: Inhibition of human recombinant SRC at 1 uM using Ulight-Poly GAT[EAY(1:1:1)]n as substrate measured after 10 mins in presence of ATP by LANCE assay relative to control; in short: as §1
Chain of Proto-oncogene tyrosine-protein kinase Src (Homo sapiens) (P12931 2-536 limits assumed): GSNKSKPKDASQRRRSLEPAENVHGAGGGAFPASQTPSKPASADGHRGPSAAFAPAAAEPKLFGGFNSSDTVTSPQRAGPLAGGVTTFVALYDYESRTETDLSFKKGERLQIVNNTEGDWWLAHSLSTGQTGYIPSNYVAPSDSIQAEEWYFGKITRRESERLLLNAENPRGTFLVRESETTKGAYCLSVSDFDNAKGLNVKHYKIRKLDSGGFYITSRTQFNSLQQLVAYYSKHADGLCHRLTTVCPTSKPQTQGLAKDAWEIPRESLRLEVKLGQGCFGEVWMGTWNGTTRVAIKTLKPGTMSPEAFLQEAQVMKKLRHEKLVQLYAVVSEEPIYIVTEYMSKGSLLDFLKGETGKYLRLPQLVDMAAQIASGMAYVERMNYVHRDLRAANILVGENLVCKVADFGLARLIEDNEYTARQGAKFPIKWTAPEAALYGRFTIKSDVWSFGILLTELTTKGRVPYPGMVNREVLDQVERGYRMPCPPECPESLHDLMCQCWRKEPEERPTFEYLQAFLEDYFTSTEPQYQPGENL

[20] = target: Serine/threonine-protein kinase pim-2 (Homo sapiens) (UniProt Q9P1W9); experiment: Inhibition of human recombinant PIM2 at 1 uM using CREBtide as substrate measured after 60 mins in presence of ATP by LANCE assay relative to control; in short: as §1
Chain of Serine/threonine-protein kinase pim-2 (Homo sapiens) (Q9P1W9 whole entry, looked up): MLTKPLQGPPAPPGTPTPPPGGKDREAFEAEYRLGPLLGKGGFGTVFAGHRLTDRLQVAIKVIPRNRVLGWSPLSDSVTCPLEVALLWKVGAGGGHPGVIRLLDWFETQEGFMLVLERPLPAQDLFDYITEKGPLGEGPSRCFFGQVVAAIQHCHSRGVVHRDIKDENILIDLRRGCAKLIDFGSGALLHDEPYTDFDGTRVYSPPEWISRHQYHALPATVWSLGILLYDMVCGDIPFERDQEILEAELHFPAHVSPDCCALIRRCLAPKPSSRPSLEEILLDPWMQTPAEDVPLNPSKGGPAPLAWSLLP

[21] = target: Serine/threonine-protein kinase PLK1 (Homo sapiens) (UniProt P53350); experiment: Inhibition of human recombinant PLK1 at 1 uM using Ulight-FLGFTYVAP as substrate measured after 60 mins in presence of ATP by LANCE assay relative to control; in short: as §1
Chain of Serine/threonine-protein kinase PLK1 (Homo sapiens) (P53350 whole entry): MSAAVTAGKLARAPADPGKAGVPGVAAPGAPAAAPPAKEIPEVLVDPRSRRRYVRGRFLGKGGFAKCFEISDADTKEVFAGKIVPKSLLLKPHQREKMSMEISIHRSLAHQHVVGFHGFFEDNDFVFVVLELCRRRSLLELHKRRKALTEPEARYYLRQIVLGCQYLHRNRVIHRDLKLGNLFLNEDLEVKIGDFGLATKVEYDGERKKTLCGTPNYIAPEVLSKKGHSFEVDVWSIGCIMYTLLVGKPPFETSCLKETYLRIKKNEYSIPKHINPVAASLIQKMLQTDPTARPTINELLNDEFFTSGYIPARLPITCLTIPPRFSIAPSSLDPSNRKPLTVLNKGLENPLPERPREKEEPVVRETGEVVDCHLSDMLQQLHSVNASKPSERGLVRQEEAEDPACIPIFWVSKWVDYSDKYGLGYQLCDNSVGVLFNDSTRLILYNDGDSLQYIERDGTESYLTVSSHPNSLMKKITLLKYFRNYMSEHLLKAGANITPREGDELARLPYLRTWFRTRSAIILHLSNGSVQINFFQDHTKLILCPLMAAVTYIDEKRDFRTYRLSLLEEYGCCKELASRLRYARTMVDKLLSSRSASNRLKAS

SMILES: CCc1nc(-c2ccc(F)cc2)c(-c2ccnc(NC(=O)C3CC3)c2)[nH]1
- Ratio [1]: 1.1
- inhibition [2]: 97%
- solubility at 1 h [3]: 155 µg/mL (≈ 442 µM)
- IC50 [4]: 0.016 µM
- inhibition [5]: 24.8%
- inhibition (INH) (Cytochrome P450 2C19): 81.7%
- inhibition [6]: 91.5%
- remaining at 20 min [7]: 93.4%
- inhibition [8]: 4.24%
- inhibition [9]: 10.6%
- IC50 [10]: 0.492 µM
- inhibition [11]: 2.76%
- inhibition [12]: 76.6%
- inhibition [13]: -2.55%
- IC50 [14]: 0.301 µM
- inhibition [15]: -1.98%
- IC50 [16]: 0.035 to 0.0456 µM
- inhibition [17]: -8.13%
- inhibition [18]: 10.9%
- inhibition [19]: 51.6%
- inhibition [20]: -0.24%
- inhibition [21]: 2.78%
